≈ marks a conversion by molar mass, not a printed value.
Columns and labels:
[1] = tested on: Actinomyces naeslundii; test: Antimicrobial activity against Actinomyces naeslundii assessed as percent resistant isolates after 48 hrs by agar dilution method; assay type: functional
Outline: (§1)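 CLSI agar dilution on recent Korean clinical anaerobe isolates. Inoculum 10^5 CFU per spot by replicator. Plates incubated in an anaerobic chamber at 37°C for 48 h. For piperacillin plus tazobactam, tazobactam was held constant at 4 μg/ml. Resistance and susceptibility rates derived from MICs.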

[2] = tested on: Prevotella intermedia; test: Antimicrobial activity against Prevotella intermedia assessed as percent susceptible isolates after 48 hrs by agar dilution method; assay type: functional
Outline: (§2)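 CLSI agar dilution (M11-A7); inoculum 10^5 CFU applied by replicator; plates incubated anaerobically 48 h at 37°C. For piperacillin-tazobactam, tazobactam held constant at 4 μg/ml.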

[3] = tested on: Schaalia meyeri; test: Antimicrobial activity against Actinomyces meyeri assessed as percent resistant isolates after 48 hrs by agar dilution method; assay type: functional; outline: as §1
[4] = tested on: Fusobacterium mortiferum; test: Antimicrobial activity against Fusobacterium mortiferum after 48 hrs by agar dilution method in presence of 4 ug/ml beta-lactamase inhibitor Tazobactam; assay type: functional; outline: as §2
[5] = tested on: Bacteroides thetaiotaomicron; test: Antimicrobial activity against Bacteroides thetaiotaomicron assessed as percent resistant isolates after 48 hrs by agar dilution method; assay type: functional; outline: as §1
[6] = tested on: Actinomyces israelii; test: Antimicrobial activity against Actinomyces israelii assessed as percent resistant isolates after 48 hrs by agar dilution method; assay type: functional; outline: as §1
[7] = tested on: Fusobacterium varium; test: Antimicrobial activity against Fusobacterium varium after 48 hrs by agar dilution method in presence of 4 ug/ml beta-lactamase inhibitor Tazobactam; assay type: functional; outline: as §2
[8] = tested on: Prevotella buccae; test: Antimicrobial activity against Prevotella buccae assessed as percent resistant isolates after 48 hrs by agar dilution method; assay type: functional, Segatella buccae; outline: as §1
[9] = tested on: Parvimonas micra; test: Antimicrobial activity against Peptostreptococcus micros assessed as percent susceptible isolates after 48 hrs by agar dilution method in presence of 4 ug/ml beta-lactamase inhibitor Tazobactam; assay type: functional; outline: as §2
[10] = tested on: Eubacterium sp.; test: Antimicrobial activity against Eubacterium sp. after 48 hrs by agar dilution method in presence of 4 ug/ml beta-lactamase inhibitor Tazobactam; assay type: functional; outline: as §2
[11] = tested on: Finegoldia magna; test: Antimicrobial activity against Finegoldia magna assessed as percent susceptible isolates after 48 hrs by agar dilution method; assay type: functional; outline: as §2
[12] = tested on: Schaalia meyeri; test: Antimicrobial activity against Actinomyces meyeri assessed as percent susceptible isolates after 48 hrs by agar dilution method; assay type: functional
[13] = tested on: Bacteroides thetaiotaomicron; test: Antimicrobial activity against Bacteroides thetaiotaomicron assessed as percent susceptible isolates after 48 hrs by agar dilution method; assay type: functional
[14] = tested on: Actinomyces naeslundii; test: Antimicrobial activity against Actinomyces naeslundii assessed as percent susceptible isolates after 48 hrs by agar dilution method; assay type: functional
[15] = tested on: Schaalia odontolytica; test: Antimicrobial activity against Actinomyces odontolyticus after 48 hrs by agar dilution method; assay type: functional
Outline: (§3)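 MICs on clinical anaerobe isolates by the CLSI agar dilution method. Inoculum of 10^5 CFU applied with a Steers replicator. Plates incubated 48 h at 37°C in an anaerobic chamber.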

[16] = tested on: Phocaeicola vulgatus; test: Antimicrobial activity against Bacteroides vulgatus assessed as percent susceptible isolates after 48 hrs by agar dilution method in presence of 4 ug/ml beta-lactamase inhibitor Tazobactam; assay type: functional
[17] = tested on: Prevotella intermedia; test: Antimicrobial activity against Prevotella intermedia after 48 hrs by agar dilution method in presence of 4 ug/ml beta-lactamase inhibitor Tazobactam; assay type: functional; outline: as §2
[18] = tested on: Eggerthella lenta; test: Antimicrobial activity against Eubacterium lentum after 48 hrs by agar dilution method; assay type: functional; outline: as §2
[19] = tested on: Bacteroides thetaiotaomicron; test: Antimicrobial activity against Bacteroides thetaiotaomicron assessed as percent susceptible isolates after 48 hrs by agar dilution method in presence of 4 ug/ml beta-lactamase inhibitor Tazobactam; assay type: functional
[20] = tested on: Hoylesella oralis; test: Antimicrobial activity against Prevotella oralis assessed as percent resistant isolates after 48 hrs by agar dilution method; assay type: functional; outline: as §1
[21] = tested on: Bacteroides fragilis; test: Antimicrobial activity against Bacteroides fragilis assessed as percent susceptible isolates after 48 hrs by agar dilution method in presence of 4 ug/ml beta-lactamase inhibitor Tazobactam; assay type: functional
[22] = tested on: Parabacteroides distasonis; test: Antimicrobial activity against Bacteroides distasonis assessed as percent resistant isolates after 48 hrs by agar dilution method; assay type: functional; outline: as §1
[23] = tested on: Peptoniphilus asaccharolyticus; test: Antimicrobial activity against Peptoniphilus asaccharolyticus after 48 hrs by agar dilution method; assay type: functional; outline: as §2
[24] = tested on: Prevotella intermedia; test: Antimicrobial activity against Prevotella intermedia assessed as percent resistant isolates after 48 hrs by agar dilution method; assay type: functional; outline: as §1
[25] = tested on: Bacteroides caccae; test: Antimicrobial activity against Bacteroides caccae after 48 hrs by agar dilution method; assay type: functional; outline: as §3
[26] = tested on: Parvimonas micra; test: Antimicrobial activity against Peptostreptococcus micros after 48 hrs by agar dilution method; assay type: functional; outline: as §2
[27] = tested on: Phocaeicola vulgatus; test: Antimicrobial activity against Bacteroides vulgatus after 48 hrs by agar dilution method; assay type: functional; outline: as §3
[28] = tested on: Bifidobacterium adolescentis; test: Antimicrobial activity against Bifidobacterium adolescentis assessed as percent susceptible isolates after 48 hrs by agar dilution method; assay type: functional
[29] = tested on: Prevotella bivia; test: Antimicrobial activity against Prevotella bivia after 48 hrs by agar dilution method; assay type: functional; outline: as §2
[30] = tested on: Prevotella bivia; test: Antimicrobial activity against Prevotella bivia assessed as percent susceptible isolates after 48 hrs by agar dilution method; assay type: functional; outline: as §2
[31] = tested on: Clostridium perfringens; test: Antimicrobial activity against Clostridium perfringens after 48 hrs by agar dilution method; assay type: functional
[32] = tested on: Peptostreptococcus anaerobius; test: Antimicrobial activity against Peptostreptococcus anaerobius assessed as percent susceptible isolates after 48 hrs by agar dilution method in presence of 4 ug/ml beta-lactamase inhibitor Tazobactam; assay type: functional; outline: as §2
[33] = tested on: Prevotella buccae; test: Antimicrobial activity against Prevotella buccae after 48 hrs by agar dilution method; assay type: functional; conditions: Segatella buccae; outline: as §2
[34] = tested on: Schaalia odontolytica; test: Antimicrobial activity against Actinomyces odontolyticus assessed as percent resistant isolates after 48 hrs by agar dilution method in presence of 4 ug/ml beta-lactamase inhibitor Tazobactam; assay type: functional; outline: as §1
[35] = tested on: Parabacteroides distasonis; test: Antimicrobial activity against Bacteroides distasonis assessed as percent susceptible isolates after 48 hrs by agar dilution method; assay type: functional
[36] = tested on: Fusobacterium varium; test: Antimicrobial activity against Fusobacterium varium after 48 hrs by agar dilution method; assay type: functional; outline: as §2
[37] = tested on: Bacteroides ovatus; test: Antimicrobial activity against Bacteroides ovatus assessed as percent resistant isolates after 48 hrs by agar dilution method in presence of 4 ug/ml beta-lactamase inhibitor Tazobactam; assay type: functional; outline: as §1
[38] = tested on: Hoylesella oralis; test: Antimicrobial activity against Prevotella oralis after 48 hrs by agar dilution method; assay type: functional; outline: as §2
[39] = tested on: Bacteroides thetaiotaomicron; test: Antimicrobial activity against Bacteroides thetaiotaomicron after 48 hrs by agar dilution method; assay type: functional; outline: as §3
[40] = tested on: Bifidobacterium sp.; test: Antimicrobial activity against Bifidobacterium sp. assessed as percent susceptible isolates after 48 hrs by agar dilution method; assay type: functional; outline: as §2
[41] = tested on: Parabacteroides distasonis; test: Antimicrobial activity against Bacteroides distasonis assessed as percent resistant isolates after 48 hrs by agar dilution method in presence of 4 ug/ml beta-lactamase inhibitor Tazobactam; assay type: functional; outline: as §1
[42] = tested on: Bacteroides ovatus; test: Antimicrobial activity against Bacteroides ovatus after 48 hrs by agar dilution method in presence of 4 ug/ml beta-lactamase inhibitor Tazobactam; assay type: functional
Outline: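 MICs by CLSI agar dilution for piperacillin combined with tazobactam, with tazobactam held constant at 4 μg/ml. Clinical anaerobe isolates inoculated at 10^5 CFU by Steers replicator. Plates kept in an anaerobic chamber at 37°C for 48 h.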

SMILES: CCN1CCN(C(=O)N[C@@H](C(=O)N[C@@H]2C(=O)N3[C@@H]2SC(C)(C)[C@@H]3C(=O)O)c2ccccc2)C(=O)C1=O [PIPERACILLIN]
- Activity [1]: 0%
- Activity [2]: 100%
- Activity [3]: 0%
- MIC [4]: 0.03 µg/mL
- Activity [5]: 51%
- Activity [6]: 0%
- MIC [7]: 0.03 µg/mL
- Activity [8]: 11%
- Activity [9]: 0%
- MIC50 [10]: 0.5 µg/mL
- MIC90 [10]: 8 µg/mL
- Activity [11]: 100%
- Activity [12]: 92%
- Activity [13]: 42%
- Activity [14]: 92%
- MIC50 [15]: 1 µg/mL (≈ 1.93 µM)
- MIC90 [15]: 8 µg/mL (≈ 15.5 µM)
- Activity [16]: 89%
- MIC50 [17]: ≤ 0.03 µg/mL
- MIC90 [17]: ≤ 0.03 µg/mL
- MIC50 [18]: 1 µg/mL (≈ 1.93 µM)
- MIC90 [18]: 8 µg/mL (≈ 15.5 µM)
- Activity [19]: 89%
- Activity [20]: 11%
- Activity [21]: 97%
- Activity [22]: 51%
- MIC50 [23]: ≤ 0.06 µg/mL
- MIC90 [23]: ≤ 0.06 µg/mL
- Activity [24]: 0%
- MIC50 [25]: 128 µg/mL (≈ 247 µM)
- MIC90 [25]: > 256 µg/mL
- MIC50 [26]: 0.25 µg/mL (≈ 0.483 µM)
- MIC90 [26]: 16 µg/mL (≈ 30.9 µM)
- MIC50 [27]: 128 µg/mL (≈ 247 µM)
- MIC90 [27]: > 256 µg/mL
- Activity [28]: 92%
- MIC50 [29]: 16 µg/mL (≈ 30.9 µM)
- MIC90 [29]: 128 µg/mL (≈ 247 µM)
- Activity [30]: 78%
- MIC50 [31]: 0.25 µg/mL (≈ 0.483 µM)
- MIC90 [31]: 0.5 µg/mL (≈ 0.966 µM)
- Activity [32]: 100%
- MIC50 [33]: 16 µg/mL (≈ 30.9 µM)
- MIC90 [33]: 128 µg/mL (≈ 247 µM)
- Activity [34]: 0%
- Activity [35]: 42%
- MIC [36]: 0.06 µg/mL (≈ 0.116 µM)
- Activity [37]: 7%
- MIC50 [38]: 16 µg/mL (≈ 30.9 µM)
- MIC90 [38]: 128 µg/mL (≈ 247 µM)
- MIC50 [39]: 128 µg/mL (≈ 247 µM)
- MIC90 [39]: > 256 µg/mL
- Activity [40]: 92%
- Activity [41]: 7%
- MIC50 [42]: 8 µg/mL
- MIC90 [42]: 64 µg/mL

From ChEMBL document CHEMBL1671716, “Antimicrobial susceptibility patterns for recent clinical isolates of anaerobic bacteria in South Korea” (2010)
